# Results taken from ChEMBL document CHEMBL1141424, “Antitubercular dihydroagarofuranoid sesquiterpenes from the roots of Microtropis fokienensis” (2007).
# System: Mycobacterium tuberculosis
# Assay: Antitubercular activity against Mycobacterium tuberculosis 90-221387
# Assay type: functional
# Outline: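 Agar proportion method on Middlebrook 7H10 with OADC, clinical susceptible isolate 90-221387. Compound serially diluted into agar at 50-56 °C, final 100 to 0.8 µg/mL, in quadrant plates. Inoculum in 7H9 broth adjusted to McFarland no. 1, then 10-2 dilution, spotted on each quadrant. Incubated 35 °C, 10% CO2, 2 weeks. MIC read; ethambutol positive control; means of 3 or 4 replicates.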
smiles,measurement,value
CC[C@H](CC[C@@H](C)[C@H]1CC[C@H]2[C@@H]3CC=C4CC(=O)CC[C@]4(C)[C@H]3CC[C@]12C)C(C)C [BETA-SITOSTENONE],MIC,> 400 µM
CC(=O)O[C@H]1CC[C@@H](C)[C@@]23C[C@@H](C[C@H](OC(=O)c4ccccc4)[C@]12C)C(C)(C)O3,MIC,26 µM
CC(=O)O[C@H]1[C@@H](O)C[C@@H](C)[C@]23OC(C)(C)[C@H](C[C@H](OC(=O)c4ccccc4)[C@]12COC(=O)c1ccccc1)[C@H]3OC(=O)c1ccccc1,MIC,19.5 µM
O=C(O)c1ccc(O)cc1 [PARABEN],MIC,362 µM
COc1cc(C(=O)O)ccc1O [VANILLIC ACID],MIC,375 µM
O=Cc1ccc(O)cc1 [4-HYDROXYBENZALDEHYDE],MIC,> 400 µM
O=Cc1cc(Cc2ccc(O)cc2)ccc1O [FORKIENIN],MIC,276 µM
CC[C@H](CC[C@@H](C)[C@H]1CC[C@H]2[C@@H]3CC=C4C[C@@H](O)CC[C@]4(C)[C@H]3CC[C@]12C)C(C)C [BETA-SITOSTEROL],MIC,> 400 µM
COc1cc(C(=O)O)cc(OC)c1O [SYRINGIC ACID],MIC,318 µM
CC(=O)O[C@H]1C[C@@H](C)[C@]23OC(C)(C)[C@H](C[C@H](OC(=O)c4ccccc4)[C@]2(COC(=O)c2ccccc2)[C@H]1OC(C)=O)[C@H]3OC(C)=O [MUTANGIN],MIC,51.8 µM
CC(=O)O[C@H]1CC[C@@H](C)[C@]23OC(C)(C)[C@H](C[C@H](OC(=O)c4ccccc4)[C@]12COC(=O)c1ccccc1)[C@H]3OC(=O)c1ccccc1,MIC,78.1 µM
CC(=O)O[C@H]1[C@@H](OC(=O)c2ccccc2)C[C@@H](C)[C@]23OC(C)(C)[C@H](C[C@H](OC(=O)c4ccccc4)[C@]12C)[C@H]3OC(=O)c1ccccc1 [ORBICULIN G],MIC,14.6 µM
CC(=O)O[C@H]1C[C@@H](C)[C@]23OC(C)(C)[C@H](C[C@H](OC(=O)c4ccccc4)[C@]2(COC(=O)c2ccccc2)[C@H]1OC(C)=O)[C@H]3OC(=O)c1ccccc1,MIC,96 µM
CC[C@@H](CO)NCCN[C@@H](CC)CO [ETHAMBUTOL],MIC,30.6 µM
CC(=O)O[C@H]1C[C@@H](C)[C@]23OC(C)(C)[C@H](C[C@H](OC(=O)c4ccccc4)[C@]2(COC(=O)c2ccccc2)[C@H]1O)[C@H]3OC(=O)c1ccccc1,MIC,15.8 µM
